pEC50, pKi: −log10 of the molar value.
What was measured:
[1] = biological target: T1, Neurotensin receptor type 2 (Rattus norvegicus, UniProt Q63384); test: Agonist activity at rat NTS2 stably expressed in CHOK1 cells assessed as induction of calcium release by FLIPR assay; assay type: functional, cell-based, CHO-K1; settings: for EC50: cho-k1; for pEC50: read-out: EC50
T1 sequence (Q63384 whole entry): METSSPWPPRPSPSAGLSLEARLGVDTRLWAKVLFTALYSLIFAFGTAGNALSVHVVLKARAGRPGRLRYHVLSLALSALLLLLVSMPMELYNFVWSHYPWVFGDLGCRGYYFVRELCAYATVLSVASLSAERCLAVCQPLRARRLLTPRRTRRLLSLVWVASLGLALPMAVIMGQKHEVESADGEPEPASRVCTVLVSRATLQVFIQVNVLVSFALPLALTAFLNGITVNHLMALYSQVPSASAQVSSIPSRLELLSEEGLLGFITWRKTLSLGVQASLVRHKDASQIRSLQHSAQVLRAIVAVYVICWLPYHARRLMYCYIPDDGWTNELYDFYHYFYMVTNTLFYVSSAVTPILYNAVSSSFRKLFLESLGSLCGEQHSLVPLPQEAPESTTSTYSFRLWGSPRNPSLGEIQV

[2] = biological target: T2, Neurotensin receptor type 2 (Rattus norvegicus) (UniProt Q63384); test: Agonist activity at rat NTS2 stably expressed in CHOK1 cells assessed as induction of calcium release by FLIPR assay relative to SR142948a; assay type: functional, cell-based; settings: CHO-K1
T2 sequence (whole entry): T1 sequence (Q63384 whole entry)
How it was run: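 Rat NTS2 expressed in CHO-k1 cells, plated at 25000/well the day before the assay. Cells were loaded with Calcium 5 dye (1:20 in HBSS, 20 mM HEPES, 2.5 mM probenecid, pH 7.4) for 45 min at 37 °C, then pretreated with 10% DMSO added 1:10. Full-log compound dilutions were read on FLIPR Tetra every second for 100 s. Emax is expressed as % of the full-agonist standard; EC50 from a three-parameter logistic fit; at least three experiments in duplicate.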

[3] = biological target: Neurotensin receptor type 1 (Rattus norvegicus) (UniProt P20789); test: Antagonist activity at rat NTS1 stably expressed in CHOK1 cells assessed as inhibition of NT-induced calcium release by FLIPR assay; assay type: functional, cell-based; settings: CHO-K1
Neurotensin receptor type 1 (Rattus norvegicus), sequence (P20789 whole entry): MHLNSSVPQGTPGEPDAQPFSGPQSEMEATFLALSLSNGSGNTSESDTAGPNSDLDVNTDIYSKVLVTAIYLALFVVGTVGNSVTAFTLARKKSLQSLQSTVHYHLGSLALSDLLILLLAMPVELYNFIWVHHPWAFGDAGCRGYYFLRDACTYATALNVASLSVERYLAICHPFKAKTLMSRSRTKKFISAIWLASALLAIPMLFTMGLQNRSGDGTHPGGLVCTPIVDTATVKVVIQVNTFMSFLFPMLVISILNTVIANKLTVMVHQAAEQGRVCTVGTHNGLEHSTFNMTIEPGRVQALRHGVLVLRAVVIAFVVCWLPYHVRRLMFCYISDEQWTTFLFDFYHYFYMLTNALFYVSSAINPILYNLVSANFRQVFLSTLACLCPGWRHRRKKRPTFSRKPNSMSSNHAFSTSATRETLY
How it was run: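 Rat NTS1 CHO-k1 cells, plated at 30000/well on the assay day. Cells were loaded with Calcium 5 dye (1:40 in HBSS, 20 mM HEPES, 2.5 mM probenecid, pH 7.4) for 45 min at 37 °C, then preincubated with compound for 15 min. […] Fluorescence (ex 485/em 525 nm) read for 60 s on FlexStation II; three-parameter logistic fit; at least three experiments in duplicate.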

[4] = biological target: T1, Neurotensin receptor type 2; test: Displacement of [125I]NT at rat NTS2 overexpressed in CHOK1 cells after 30 mins by gamma counting; assay type: cell-based, CHO-K1
[5] = biological target: Neurotensin receptor type 1 (Rattus norvegicus, UniProt P20789); test: Agonist activity at rat NTS1 stably expressed in CHOK1 cells assessed as induction of calcium release by FLIPR assay; assay type: functional, cell-based; settings: cho-k1
Neurotensin receptor type 1, sequence (P20789 whole entry): as above

SMILES	Emax [2] [%]	Ke [3] [nM]	also measured
CC[C@H](C)[C@H](NC(=O)[C@H](Cc1ccc(O)cc1)NC(=O)[C@@H]1CCCN1C(=O)[C@H](CCCN=C(N)N)NC(=O)[C@@H](N)CCCN=C(N)N)C(=O)N[C@@H](CC(C)C)C(=O)O			EC50 [1]: Not Active
COc1cccc(OC)c1-c1cc(C(=O)NC2(C(=O)O)CCCC2)nn1-c1ccnc2cc(Cl)ccc12	76	222	
COc1ccccc1-c1cc(C(=O)N[C@H](C(=O)O)C2CCCCC2)nn1-c1ccnc2cc(Cl)ccc12	25	1680	
COc1cccc(OC)c1-c1cc(C(=O)NC2(C(=O)O)CCCCCC2)nn1-c1ccnc2cc(Cl)ccc12	89	42	
COc1ccccc1-c1cc(C(=O)NC2(C(=O)O)CCCCC2)nn1-c1cccc2ccccc12	18	7380	
COc1ccc(OC)c(-c2cc(C(=O)N[C@H](C(=O)O)C3CCCCC3)nn2-c2ccnc3cc(Cl)ccc23)c1	19	1280	
COc1cccc(OC)c1-c1cc(C(=O)NC2C3CC4CC(C3)CC2C4)nn1-c1ccnc2cc(Cl)ccc12 (configuration not stated)			EC50 [1]: Not Active
COc1ccc(-c2cc(C(=O)N[C@H](C(=O)O)C3CCCCC3)nn2-c2ccnc3cc(Cl)ccc23)c(OC)c1	12		
CCc1c(C(=O)N[C@H](C(=O)O)C2CCCCC2)nn(-c2ccnc3cc(Cl)ccc23)c1-c1c(OC)cccc1OC	15		pEC50 [1]: 7.03; pKi [4]: 5.93
COc1cccc(OC)c1-c1cc(C(=O)NC2(C(=O)O)C3CC4CC(C3)CC2C4)nn1-c1ccnc2cc(Cl)ccc12 (configuration not stated) [REMINERTANT]	100		pEC50 [1]: 6.92; pKi [4]: 7.21
COc1cccc(OC)c1-c1cc(C(=O)N[C@H](C(=O)O)C2CCCCC2)nn1-c1ccc(F)cc1	22	3340	
COc1cccc(OC)c1-c1cc(C(=O)N[C@H](C(=O)O)C2CCCCC2)nn1-c1ccnc2cc(Cl)ccc12	86	23	
COc1ccccc1-c1cc(C(=O)NC2(C(=O)O)CCCCC2)nn1-c1ccnc2cc(Cl)ccc12	35	4550	
COc1cccc(OC)c1-c1cc(C(=O)NC2(C(=O)O)CCCCC2)nn1-c1ccnc2cc(Cl)ccc12	78	157	
COc1ccccc1-c1cc(C(=O)N[C@H](C(=O)O)C2CCCCC2)nn1-c1cccc2ccccc12	18	1400	
COc1cccc(OC)c1-c1cc(C(=O)NC2(C(=O)O)CCCCC2)nn1-c1cccc2ccccc12	35	230	
COc1cccc(OC)c1-c1cc(C(=O)NC2(C(=O)O)C3CC4CC(C3)CC2C4)nn1-c1ccc(F)cc1 (configuration not stated)	34	191	
COc1cccc(OC)c1-c1cc(C(=O)NC2(C(=O)O)C3CC4CC(C3)CC2C4)nn1-c1ccc(C(=O)N(C)CCCN(C)C)cc1C(C)C (configuration not stated)	100		pEC50 [1]: 7.70; pKi [4]: 8.22
COc1cccc(OC)c1-c1cc(C(=O)NC2(C(=O)O)CCCCC2)nn1-c1ccc(F)cc1	15		
O=C(N[C@H](C(=O)O)C1CCCCC1)c1cc(-c2c(F)cccc2F)n(-c2ccnc3cc(Cl)ccc23)n1	15		
COc1cccc(OC)c1-c1cc(C(=O)N[C@H](C(=O)O)C2CCCCC2)nn1-c1cccc2ccccc12	45	58	
C[C@@H]1CN([C@H]2CC[C@](C#N)(c3ccc(F)cc3)CC2)CC[C@]1(C(=O)O)c1ccccc1 [LEVOCABASTINE]	16		EC50 [5]: Not Active

Reference: ChEMBL document CHEMBL3286167 (J Med Chem, 2014)
